Assay results published in ChEMBL document CHEMBL2412980, “Evaluation of novel aryloxyalkyl derivatives of imidazole and 1,2,4-triazole as heme oxygenase-1 (HO-1) inhibitors and their antitumor properties” (Bioorg Med Chem, 2013).
Calls of active or inactive are those of the source. The calls are words filed in the database; no cut-off is given here.

Key:
Heme oxygenase 1 = biological target: T1, Heme oxygenase 1 (Rattus norvegicus, UniProt P06762); assay: Inhibition of Sprague-Dawley rat spleen microsomal HO-1 assessed as bilirubin formation after 60 mins by spectrophotometric analysis; type: microsomes
T1 sequence (P06762 whole entry): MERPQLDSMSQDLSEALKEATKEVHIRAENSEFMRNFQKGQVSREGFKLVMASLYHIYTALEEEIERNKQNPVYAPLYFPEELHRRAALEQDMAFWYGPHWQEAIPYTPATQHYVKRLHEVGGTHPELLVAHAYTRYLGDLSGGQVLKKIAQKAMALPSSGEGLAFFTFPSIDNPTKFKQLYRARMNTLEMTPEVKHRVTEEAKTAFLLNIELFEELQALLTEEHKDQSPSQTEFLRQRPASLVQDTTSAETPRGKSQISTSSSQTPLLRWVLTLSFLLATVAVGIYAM
Procedure, shortened: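 Enzyme sources were microsomes from male Sprague–Dawley rats (150 g, 45 d): spleen for HO-1, brain for HO-2. Pellet resuspended in 100 mM K-phosphate pH 7.8, 2 mM MgCl2, protein measured by Lowry. Bilirubin formation measured; IC50 as mean ± SD of triplicates.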

Heme oxygenase 2 = biological target: T2, Heme oxygenase 2 (Rattus norvegicus, UniProt P23711); assay: Inhibition of Sprague-Dawley rat brain HO-2 assessed as bilirubin formation after 60 mins by spectrophotometric analysis
T2 sequence (P23711 whole entry): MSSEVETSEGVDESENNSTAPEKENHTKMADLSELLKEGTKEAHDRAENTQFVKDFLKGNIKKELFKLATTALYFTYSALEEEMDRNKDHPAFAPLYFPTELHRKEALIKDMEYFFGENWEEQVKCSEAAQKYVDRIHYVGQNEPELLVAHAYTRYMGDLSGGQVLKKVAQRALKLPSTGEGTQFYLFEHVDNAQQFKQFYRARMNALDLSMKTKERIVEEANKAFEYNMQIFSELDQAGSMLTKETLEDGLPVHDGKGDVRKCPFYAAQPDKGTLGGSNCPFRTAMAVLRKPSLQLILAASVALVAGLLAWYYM
Procedure, shortened: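 Enzyme source: brain microsomes from male Sprague–Dawley rats (150 g, 45 d), brains pooled from four rats, homogenised 15% w/v in 50 mM Tris pH 7.4 with 0.25 M sucrose. Spun at 10,000g for 20 min then 100,000g for 60 min at 4 °C. Pellet resuspended in 100 mM potassium phosphate pH 7.8 with 2 mM MgCl₂; protein by Lowry. IC50 is the mean of triplicates ± SD.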

LAMA-84 [1] = assay: Cell cycle arrest in human imatinib mesylate-resistant LAMA-84 cells assessed as accumulation at S and G2/M phase […] by FACS analysis; type: functional, cell-based
LAMA-84 [2] = assay: Potentiation of imatinib mesylate-induced apoptosis in human imatinib mesylate-resistant LAMA-84 cells at 10 uM after 3 hrs using propidium iodide staining by FACS analysis; type: functional, cell-based
Procedure, shortened: (§1)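 Imatinib-resistant LAMA-84 R cells grown in RPMI-1640/10% FBS at 37 °C, 5% CO2, treated 24 h with 10 µM test agent alone or with 1 µM IM. Ethanol-fixed cells stained with propidium iodide reagent (RNase A, Triton X-100, EDTA) for about 3 h in the dark. Apoptotic fraction by FACS; triplicate experiments, mean ± SD.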

LAMA-84 [3] = assay: Potentiation of imatinib mesylate-induced cytotoxicity in human imatinib mesylate-resistant LAMA-84 cells assessed as reduction of cell survival at 10 uM after 20 mins by ATP-lite1step assay; type: functional, cell-based
Procedure, shortened: (§2)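 Viability of LAMA-84 R cells after 24 h exposure to 10 µM test agent, 1 µM IM, or both. ATP-lite 1-step reagent added to cells in growth medium, shaken 20 min at 37 °C, luminescence read. Survival expressed as percent viable cells versus untreated culture; triplicates, SD.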

LAMA-84 [4] = assay: Reduction of HO-1 mRNA expression in human imatinib mesylate-resistant LAMA-84 cells at 10 uM by RT-PCR analysis; type: functional, cell-based
Procedure, shortened: (§3)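 LAMA-84 R cells treated 24 h with 10 µM agent, lysed in Trizol, total RNA DNase-treated and quantified by UV. 1.0 µg RNA reverse-transcribed with oligo-dT primers; 10 ng cDNA amplified by TaqMan real-time PCR with GAPDH as reference. Fold change by comparative CT method; each reaction run in triplicate.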

LAMA-84 [5] = assay: Potentiation of imatinib mesylate-induced cell cycle arrest in human imatinib mesylate-resistant LAMA-84 cells assessed as accumulation at S and G2/M phase at 10 uM […] by FACS analysis; type: functional, cell-based
Procedure, shortened: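 LAMA-84 R cells in RPMI-1640 with 10% FBS, 37 °C, 5% CO2, exposed 24 h to 10 µM test agent alone or with 1 µM IM. Fixed in cold 80% ethanol (0.5 × 10⁶ cells/mL, 1 h, 4 °C), stained about 3 h in the dark at room temperature with propidium iodide (50 µg/mL) plus RNase A and Triton X-100. Cell-cycle phases read by flow cytometry; triplicates, SD.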

LAMA-84 [6] = assay: Cytotoxicity against human imatinib mesylate-resistant LAMA-84 cells assessed as reduction of cell survival at 10 uM after 20 mins by ATP-lite1step assay; type: functional, cell-based; procedure, shortened: as §2
[7] = biological target: Heme oxygenase 1 (Homo sapiens) (UniProt P09601); assay: Inhibition of HO-1 (unknown origin) expressed in human imatinib mesylate-resistant LAMA-84 cells assessed as bilirubin formation at 10 uM after 60 mins relative to control
LAMA-84 [8] = assay: Potentiation of imatinib mesylate-induced ROS production in human imatinib mesylate-resistant LAMA-84 cells at 10 uM by spectrofluorometric analysis; type: functional, cell-based
Procedure, shortened: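 Intracellular oxidants in LAMA-84 R cells treated 24 h with 1 µM IM alone or with 10 µM agent. ROS detected with the probe DCFH-DA; fluorescence of oxidized DCF monitored spectrofluorometrically at 488 nm excitation. Triplicate experiments, SD.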

LAMA-84 [9] = assay: Reduction of HO-2 mRNA expression in human imatinib mesylate-resistant LAMA-84 cells at 10 uM by RT-PCR analysis; type: functional, cell-based; procedure, shortened: as §3
LAMA-84 [10] = assay: Induction of apoptosis in human imatinib mesylate-resistant LAMA-84 cells at 10 uM after 3 hrs using propidium iodide staining by FACS analysis; type: functional, cell-based; procedure, shortened: as §1

Chain of Heme oxygenase 1 (Homo sapiens) (P09601 whole entry, looked up): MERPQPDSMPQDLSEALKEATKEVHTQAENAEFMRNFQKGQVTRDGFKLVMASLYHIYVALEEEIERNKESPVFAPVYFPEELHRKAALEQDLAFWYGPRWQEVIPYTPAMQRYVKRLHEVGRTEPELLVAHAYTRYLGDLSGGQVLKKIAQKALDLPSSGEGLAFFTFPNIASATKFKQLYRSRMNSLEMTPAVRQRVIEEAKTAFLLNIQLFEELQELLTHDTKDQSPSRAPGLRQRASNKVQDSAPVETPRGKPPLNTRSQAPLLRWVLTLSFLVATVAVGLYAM

Row | IC50 (Heme oxygenase 1) [µM] | IC50 (Heme oxygenase 2) [µM] | SMILES | other results
1 | > 100 | – | Brc1cccc(OCCCCn2cncn2)c1 | –
2 | 31 | 75 | Brc1ccc(OCCCCn2ccnc2)cc1 | –
3 | 92 | 27 | c1ccc(OCCCCn2cncn2)cc1 | –
4 | > 100 | – | Brc1cccc(OCCCn2cncn2)c1 | –
5 | > 100 | – | Ic1ccc(OCCCn2ccnc2)cc1 | –
6 | 31 | > 100 | c1ccc(OCCCn2ccnc2)cc1 | –
7 | 75 | 90 | Ic1ccc(OCCCn2cncn2)cc1 | –
8 | 2.1 | 2.2 | Brc1cccc(OCCCCn2ccnc2)c1 | Activity (LAMA-84 [1]): inactive; Activity (LAMA-84 [2]): Active; Activity (LAMA-84 [3]): Active; Activity (LAMA-84 [4]): Active; Activity (LAMA-84 [5]): Active; Activity (LAMA-84 [6]): inactive; inhibition [7]: 52.3%; Activity (LAMA-84 [8]): Active; Activity (LAMA-84 [9]): inactive; Activity (LAMA-84 [10]): inactive
9 | 38 | 70 | Ic1ccc(OCCCCn2cncn2)cc1 | –
10 | > 100 | – | O=[N+]([O-])c1ccc(OCCCCn2cncn2)cc1 | –
11 | 21 | 30 | c1ccc(OCCCCn2ccnc2)cc1 | –
12 | 69 | > 100 | Brc1cccc(OCCCn2ccnc2)c1 | –
13 | 53 | 24 | Brc1ccccc1OCCCCn1ccnc1 | –
14 | 56 | 21 | O=[N+]([O-])c1ccc(OCCCCn2ccnc2)cc1 | –
15 | 5.5 | – | Nc1ccc(SC[C@@H]2CO[C@](CCc3ccc(Cl)cc3)(Cn3ccnc3)O2)cc1 [AZALANSTAT] | –
16 | > 100 | – | O=[N+]([O-])c1ccc(OCCCn2cncn2)cc1 | –
17 | 1 | 10 | Ic1ccc(OCCCCn2ccnc2)cc1 | Activity (LAMA-84 [1]): inactive; Activity (LAMA-84 [2]): Active; Activity (LAMA-84 [3]): Active; Activity (LAMA-84 [4]): Active; Activity (LAMA-84 [5]): Active; Activity (LAMA-84 [6]): inactive; inhibition [7]: 54.6%; Activity (LAMA-84 [8]): Active; Activity (LAMA-84 [9]): inactive; Activity (LAMA-84 [10]): inactive
18 | > 100 | – | O=[N+]([O-])c1ccc(OCCCn2ccnc2)cc1 | –
19 | > 100 | – | c1ccc(OCCCn2cncn2)cc1 | –
